Experimental data reported in ChEMBL document CHEMBL3046106, “Synthesis and herbicidal activity of diphenyl ether derivatives containing unsaturated carboxylates” (J Agric Food Chem, 2011).

Assays:
Type in all cases: functional
Echinochloa crus-galli [1] = assay: Herbicidal activity against Echinochloa crus-galli (barnyard grass) at 200 g/hm2 postemergent application after 2 weeks
Summary of the method: (§1)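 Seedlings grown 14 days in the greenhouse; plants uniform in size and stage were chosen. Test compound in acetone sprayed post-emergence at a carrier volume equivalent to 187 L/ha. Plants returned to the greenhouse and watered; untreated plants served as control. Each species scored visually two weeks after application on a 0–100 scale (0 no activity, 100 total control).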

Digitaria sanguinalis [2] = assay: Herbicidal activity against Digitaria sanguinalis (hairy crabgrass) at 1000 g/hm2 postemergent application after 2 weeks; summary of the method: as §1
Abutilon theophrasti [3] = assay: Herbicidal activity against Abutilon theophrasti (velvetleaf) at 1000 g/hm2 postemergent application after 2 weeks; summary of the method: as §1
Abutilon theophrasti [4] = assay: Herbicidal activity against Abutilon theophrasti (velvetleaf) at 200 g/hm2 postemergent application after 2 weeks; summary of the method: as §1
Digitaria sanguinalis [5] = assay: Herbicidal activity against Digitaria sanguinalis (hairy crabgrass) at 200 g/hm2 postemergent application after 2 weeks; summary of the method: as §1
Echinochloa crus-galli [6] = assay: Herbicidal activity against Echinochloa crus-galli (barnyard grass) at 1000 g/hm2 postemergent application after 2 weeks; summary of the method: as §1
Echinochloa crus-galli [7] = assay: Herbicidal activity against Echinochloa crus-galli (barnyard grass) at 30 g/hm2 postemergent application after 2 weeks; summary of the method: as §1
Digitaria sanguinalis [8] = assay: Herbicidal activity against Digitaria sanguinalis (hairy crabgrass) at 120 g/hm2 postemergent application after 2 weeks; summary of the method: as §1
Digitaria sanguinalis [9] = assay: Herbicidal activity against Digitaria sanguinalis (hairy crabgrass) at 480 g/hm2 postemergent application after 2 weeks; summary of the method: as §1
Abutilon theophrasti [10] = assay: Herbicidal activity against Abutilon theophrasti (velvetleaf) at 30 g/hm2 postemergent application after 2 weeks; summary of the method: as §1
Abutilon theophrasti [11] = assay: Herbicidal activity against Abutilon theophrasti (velvetleaf) at 120 g/hm2 postemergent application after 2 weeks; summary of the method: as §1
Digitaria sanguinalis [12] = assay: Herbicidal activity against Digitaria sanguinalis (hairy crabgrass) at 30 g/hm2 postemergent application after 2 weeks; summary of the method: as §1
Abutilon theophrasti [13] = assay: Herbicidal activity against Abutilon theophrasti (velvetleaf) at 480 g/hm2 postemergent application after 2 weeks; summary of the method: as §1
Echinochloa crus-galli [14] = assay: Herbicidal activity against Echinochloa crus-galli (barnyard grass) at 480 g/hm2 postemergent application after 2 weeks; summary of the method: as §1
Echinochloa crus-galli [15] = assay: Herbicidal activity against Echinochloa crus-galli (barnyard grass) at 120 g/hm2 postemergent application after 2 weeks; summary of the method: as §1
Echinochloa crus-galli [16] = assay: Herbicidal activity against Echinochloa crus-galli (barnyard grass) at 40 g/hm2 postemergent application after 2 weeks; summary of the method: as §1
Digitaria sanguinalis [17] = assay: Herbicidal activity against Digitaria sanguinalis (hairy crabgrass) at 40 g/hm2 postemergent application after 2 weeks; summary of the method: as §1
Abutilon theophrasti [18] = assay: Herbicidal activity against Abutilon theophrasti (velvetleaf) at 40 g/hm2 postemergent application after 2 weeks; summary of the method: as §1

Row | Structure (SMILES) | Activity (Echinochloa crus-galli [1]) [%] | Activity (Digitaria sanguinalis [2]) [%] | Activity (Abutilon theophrasti [3]) [%] | Activity (Abutilon theophrasti [4]) [%] | Activity (Digitaria sanguinalis [5]) [%] | Activity (Echinochloa crus-galli [6]) [%] | Activity (Echinochloa crus-galli [7]) [%] | Activity (Digitaria sanguinalis [8]) [%] | Activity (Digitaria sanguinalis [9]) [%] | Activity (Abutilon theophrasti [10]) [%] | Activity (Abutilon theophrasti [11]) [%] | Activity (Digitaria sanguinalis [12]) [%] | Activity (Abutilon theophrasti [13]) [%] | Activity (Echinochloa crus-galli [14]) [%] | Activity (Echinochloa crus-galli [15]) [%] | Activity (Echinochloa crus-galli [16]) [%] | Activity (Digitaria sanguinalis [17]) [%] | Activity (Abutilon theophrasti [18]) [%]
1 | CCOC(=O)/C=C(/OC(=O)c1cc(Oc2ccc(C(F)(F)F)cc2Cl)ccc1[N+](=O)[O-])C(F)(F)F | 0 | 50 | 60 | 0 | 0 | 35 |  |  |  |  |  |  |  |  |  |  |  | 
2 | C=CCOC(=O)/C=C(\C)OC(=O)c1cc(Oc2ccc(C(F)(F)F)cc2Cl)ccc1[N+](=O)[O-] | 5 | 35 | 40 | 0 | 5 | 25 |  |  |  |  |  |  |  |  |  |  |  | 
3 | COC(=O)/C=C/COC(=O)c1cc(Oc2ccc(C(F)(F)F)cc2Cl)ccc1[N+](=O)[O-] |  |  |  |  |  |  | 10 | 80 | 90 | 30 | 95 | 20 | 100 | 80 | 60 |  |  | 
4 | CCOC(=O)/C=C(\C)OC(=O)c1cc(Oc2ccc(C(F)(F)F)cc2Cl)ccc1Cl | 20 | 25 |  |  | 20 | 95 |  |  |  |  |  |  |  |  |  | 0 | 10 | 
5 | C=C(C(=O)OCC)C(C)OC(=O)c1cc(Oc2ccc(C(F)(F)F)cc2Cl)ccc1[N+](=O)[O-] (stereo not drawn) | 20 | 90 | 100 | 50 | 70 | 30 |  |  |  |  |  |  |  |  |  | 10 | 25 | 5
6 | CCOC(=O)/C=C/COC(=O)c1cc(Oc2ccc(C(F)(F)F)cc2Cl)ccc1Cl | 45 | 70 | 100 | 100 | 30 | 85 |  |  |  |  |  |  |  |  |  | 15 | 20 | 98
7 | C=C(C(=O)OCC)C(C)OC(=O)c1cc(Oc2ccc(C(F)(F)F)cc2Cl)ccc1Cl (stereo not drawn) | 20 | 40 | 100 | 75 | 35 | 95 |  |  |  |  |  |  |  |  |  | 0 | 0 | 5
8 | COCCOC(=O)/C=C(\C)OC(=O)c1cc(Oc2ccc(C(F)(F)F)cc2Cl)ccc1[N+](=O)[O-] | 30 | 75 | 100 | 100 | 35 | 80 |  |  |  |  |  |  |  |  |  | 20 | 30 | 98
9 | CCC/C(=C\C(=O)OCC)OC(=O)c1cc(Oc2ccc(C(F)(F)F)cc2Cl)ccc1[N+](=O)[O-] | 5 | 15 | 0 | 0 | 5 | 35 |  |  |  |  |  |  |  |  |  |  |  | 
10 | C=C(COC(=O)c1cc(Oc2ccc(C(F)(F)F)cc2Cl)ccc1Cl)C(=O)OCCC | 10 | 35 | 100 | 100 | 30 | 75 |  |  |  |  |  |  |  |  |  | 5 | 10 | 20
11 | C/C(=C\C(=O)OC(C)(C)C)OC(=O)c1cc(Oc2ccc(C(F)(F)F)cc2Cl)ccc1[N+](=O)[O-] | 30 | 40 | 75 | 50 | 15 | 45 |  |  |  |  |  |  |  |  |  | 5 | 5 | 30
12 | CCOC(=O)/C(C)=C(\C)OC(=O)c1cc(Oc2ccc(C(F)(F)F)cc2Cl)ccc1Cl | 20 | 30 | 100 | 90 | 25 | 25 |  |  |  |  |  |  |  |  |  | 0 | 0 | 5
13 | C=C(COC(=O)c1cc(Oc2ccc(C(F)(F)F)cc2Cl)ccc1Cl)C(=O)OCC | 20 | 95 | 100 | 100 | 70 | 90 |  |  |  |  |  |  |  |  |  | 10 | 40 | 30
14 | CC/C(=C\C(=O)OC)OC(=O)c1cc(Oc2ccc(C(F)(F)F)cc2Cl)ccc1[N+](=O)[O-] | 0 | 15 | 10 | 0 | 5 | 35 |  |  |  |  |  |  |  |  |  |  |  | 
15 | CC(C)OC(=O)/C=C/COC(=O)c1cc(Oc2ccc(C(F)(F)F)cc2Cl)ccc1[N+](=O)[O-] |  |  |  |  |  |  | 30 | 85 | 90 | 80 | 95 | 80 | 100 | 80 | 60 |  |  | 
16 | CCOC(=O)/C(C)=C(\C)OC(=O)c1cc(Oc2ccc(C(F)(F)F)cc2Cl)ccc1[N+](=O)[O-] | 15 | 55 | 100 | 35 | 50 | 25 |  |  |  |  |  |  |  |  |  | 10 | 20 | 0
17 | CCCCOC(=O)/C=C/COC(=O)c1cc(Oc2ccc(C(F)(F)F)cc2Cl)ccc1[N+](=O)[O-] |  |  |  |  |  |  | 10 | 80 | 85 | 90 | 90 | 70 | 95 | 40 | 20 |  |  | 
18 | CCOC(=O)/C=C(\C)OC(=O)c1cc(Oc2ccc(C(F)(F)F)cc2Cl)ccc1[N+](=O)[O-] | 40 | 98 | 100 | 85 | 90 | 60 |  |  |  |  |  |  |  |  |  | 10 | 80 | 10
19 | COC(=O)/C=C(\C)OC(=O)c1cc(Oc2ccc(C(F)(F)F)cc2Cl)ccc1[N+](=O)[O-] | 50 | 95 | 100 | 75 | 80 | 80 |  |  |  |  |  |  |  |  |  | 15 | 5 | 25
20 | CCCOC(=O)/C=C/COC(=O)c1cc(Oc2ccc(C(F)(F)F)cc2Cl)ccc1[N+](=O)[O-] |  |  |  |  |  |  | 10 | 80 | 90 | 95 | 100 | 70 | 100 | 70 | 40 |  |  | 
21 | C=C(COC(=O)c1cc(Oc2ccc(C(F)(F)F)cc2Cl)ccc1Cl)C(=O)OC | 15 | 30 | 100 | 98 | 25 | 75 |  |  |  |  |  |  |  |  |  | 5 | 10 | 10
22 | CCOC(=O)/C=C(\C)COC(=O)c1cc(Oc2ccc(C(F)(F)F)cc2Cl)ccc1[N+](=O)[O-] | 20 | 20 | 100 | 100 | 10 | 35 |  |  |  |  |  |  |  |  |  | 5 | 10 | 90
